Experimental data taken from ChEMBL document CHEMBL4145619, “Computer-Assisted Discovery of Retinoid X Receptor Modulating Natural Products and Isofunctional Mimetics” (J Med Chem, 2018).
Active and inactive are the calls of the source. No cut-off for these calls is given here.

Tests used:
Type in all cases: cell-based
[1] = molecular target: T1, Nuclear receptor subfamily 1 group I member 2 (Homo sapiens, UniProt O75469); assay: Transactivation of human Gal4-fused PXR LBD expressed in HEK293T cells at 30 uM after 12 to 14 hrs by dual-glo luciferase assay
T1 sequence (O75469 whole entry): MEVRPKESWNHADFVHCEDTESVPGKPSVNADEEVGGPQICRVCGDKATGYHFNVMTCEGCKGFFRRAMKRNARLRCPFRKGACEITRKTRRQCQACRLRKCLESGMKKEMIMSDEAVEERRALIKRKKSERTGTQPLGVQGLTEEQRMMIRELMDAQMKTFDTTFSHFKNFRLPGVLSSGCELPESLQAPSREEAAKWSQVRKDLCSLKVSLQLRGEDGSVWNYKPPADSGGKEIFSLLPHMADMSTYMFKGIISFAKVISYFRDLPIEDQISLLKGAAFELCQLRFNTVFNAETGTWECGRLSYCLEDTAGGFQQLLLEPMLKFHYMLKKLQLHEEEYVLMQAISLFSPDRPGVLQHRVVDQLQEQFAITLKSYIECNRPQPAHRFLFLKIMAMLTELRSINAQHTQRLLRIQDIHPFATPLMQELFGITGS
In short: (§1)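 Single-concentration selectivity profiling in Gal4-hybrid reporter gene assays in HEK293T cells. Each nuclear receptor construct (RAR, PPAR, LXR, FXR, CAR, VDR, PXR, RXR) was tested at 30 μM.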

[2] = molecular target: T2, Retinoic acid receptor gamma (Homo sapiens) (UniProt P13631); assay: Transactivation of human Gal4-fused RARgamma LBD expressed in HEK293T cells at 30 uM after 12 to 14 hrs by dual-glo luciferase assay; in short: as §1
T2 sequence (whole entry): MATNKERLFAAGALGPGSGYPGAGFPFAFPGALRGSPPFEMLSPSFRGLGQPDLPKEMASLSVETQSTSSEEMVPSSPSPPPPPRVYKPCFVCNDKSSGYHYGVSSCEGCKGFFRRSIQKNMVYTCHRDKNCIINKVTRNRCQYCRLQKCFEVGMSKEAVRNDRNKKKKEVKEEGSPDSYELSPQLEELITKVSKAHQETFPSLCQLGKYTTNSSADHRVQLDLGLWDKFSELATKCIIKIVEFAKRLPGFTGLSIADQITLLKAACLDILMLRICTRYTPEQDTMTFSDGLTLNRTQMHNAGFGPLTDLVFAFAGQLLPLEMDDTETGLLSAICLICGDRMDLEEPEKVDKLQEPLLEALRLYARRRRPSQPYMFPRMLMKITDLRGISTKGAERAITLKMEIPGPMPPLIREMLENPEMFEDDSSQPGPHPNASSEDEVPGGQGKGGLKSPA

[3] = molecular target: T3, Nuclear receptor subfamily 1 group I member 3 (Homo sapiens, UniProt Q14994); assay: Transactivation of human Gal4-fused CAR LBD expressed in HEK293T cells at 30 uM after 12 to 14 hrs by dual-glo luciferase assay; in short: as §1
T3 sequence (Q14994 whole entry): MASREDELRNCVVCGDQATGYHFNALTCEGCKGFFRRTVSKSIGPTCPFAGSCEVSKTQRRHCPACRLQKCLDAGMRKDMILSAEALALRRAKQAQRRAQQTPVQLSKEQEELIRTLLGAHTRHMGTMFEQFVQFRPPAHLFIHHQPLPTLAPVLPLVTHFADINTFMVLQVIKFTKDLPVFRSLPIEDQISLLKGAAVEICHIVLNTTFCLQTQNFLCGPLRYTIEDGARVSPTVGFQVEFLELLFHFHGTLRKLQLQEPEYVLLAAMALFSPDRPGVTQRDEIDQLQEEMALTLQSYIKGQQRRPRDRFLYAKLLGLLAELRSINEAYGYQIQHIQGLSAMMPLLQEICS

[4] = molecular target: T4, Peroxisome proliferator-activated receptor alpha (Homo sapiens) (UniProt Q07869); assay: Transactivation of human Gal4-fused PPARalpha LBD expressed in HEK293T cells at 30 uM after 12 to 14 hrs by dual-glo luciferase assay; in short: as §1
T4 sequence (whole entry): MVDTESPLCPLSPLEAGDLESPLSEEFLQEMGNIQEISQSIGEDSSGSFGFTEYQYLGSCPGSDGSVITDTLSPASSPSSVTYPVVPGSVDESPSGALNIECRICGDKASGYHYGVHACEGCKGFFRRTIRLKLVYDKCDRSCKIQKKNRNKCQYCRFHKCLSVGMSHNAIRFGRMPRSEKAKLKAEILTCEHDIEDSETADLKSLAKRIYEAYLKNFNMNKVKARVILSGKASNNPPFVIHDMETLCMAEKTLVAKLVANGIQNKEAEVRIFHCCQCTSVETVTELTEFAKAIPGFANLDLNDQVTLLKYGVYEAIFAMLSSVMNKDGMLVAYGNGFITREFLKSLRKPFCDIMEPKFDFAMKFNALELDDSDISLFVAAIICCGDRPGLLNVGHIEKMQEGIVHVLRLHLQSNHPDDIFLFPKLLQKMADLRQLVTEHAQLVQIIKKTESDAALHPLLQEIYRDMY

[5] = molecular target: Retinoid X receptor (Homo sapiens) (UniProt P28702+P48443+P19793); assay: Transactivation of RXR in human HepG2 cells assessed as induction of ABCA1 mRNA expression at 30 uM after 8 hrs by qRT-PCR analysis
In short: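 HepG2 cells were treated and ABCA1 or ApoE mRNA levels measured. Results are given as mean fold induction versus 0.1% DMSO vehicle ± SEM, n = 3. Significance was set at p < 0.05, 0.01 or 0.001.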

[6] = molecular target: T5, Retinoic acid receptor RXR-alpha (Homo sapiens) (UniProt P19793); assay: Transactivation of human Gal4-fused RXRalpha LBD expressed in HEK293T cells after 12 to 14 hrs by dual-glo luciferase assay relative to bexarotene
T5 sequence (whole entry): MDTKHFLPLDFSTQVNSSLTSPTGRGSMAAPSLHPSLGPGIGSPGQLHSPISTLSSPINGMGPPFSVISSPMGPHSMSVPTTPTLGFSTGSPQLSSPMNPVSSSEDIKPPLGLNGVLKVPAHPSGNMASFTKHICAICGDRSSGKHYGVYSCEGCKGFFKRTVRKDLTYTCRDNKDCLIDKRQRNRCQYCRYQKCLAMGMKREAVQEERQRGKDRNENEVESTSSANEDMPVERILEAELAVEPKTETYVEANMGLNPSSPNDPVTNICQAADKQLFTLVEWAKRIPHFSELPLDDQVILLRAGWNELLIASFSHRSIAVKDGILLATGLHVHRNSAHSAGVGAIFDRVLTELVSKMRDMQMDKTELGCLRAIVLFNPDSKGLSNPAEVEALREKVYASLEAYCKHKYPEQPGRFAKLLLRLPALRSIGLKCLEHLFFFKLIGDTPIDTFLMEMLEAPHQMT

Retinoid X receptor (Homo sapiens), sequence (P28702 whole entry, looked up, one chain of several): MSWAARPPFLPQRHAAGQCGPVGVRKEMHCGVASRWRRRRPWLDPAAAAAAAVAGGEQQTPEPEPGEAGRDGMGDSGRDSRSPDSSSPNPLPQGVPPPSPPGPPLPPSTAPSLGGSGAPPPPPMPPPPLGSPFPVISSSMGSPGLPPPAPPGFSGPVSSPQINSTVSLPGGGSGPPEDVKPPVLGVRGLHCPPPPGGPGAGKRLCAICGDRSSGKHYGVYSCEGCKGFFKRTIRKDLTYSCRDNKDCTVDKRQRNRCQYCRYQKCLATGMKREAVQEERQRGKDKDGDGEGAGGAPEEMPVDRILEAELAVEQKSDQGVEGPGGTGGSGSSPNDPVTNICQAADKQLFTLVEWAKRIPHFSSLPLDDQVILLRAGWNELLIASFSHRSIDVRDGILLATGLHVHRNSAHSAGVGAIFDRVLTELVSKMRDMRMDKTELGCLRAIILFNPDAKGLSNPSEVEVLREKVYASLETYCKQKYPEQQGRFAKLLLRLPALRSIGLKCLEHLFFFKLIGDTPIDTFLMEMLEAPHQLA
Retinoid X receptor (Homo sapiens), sequence (P48443 whole entry, looked up, one chain of several): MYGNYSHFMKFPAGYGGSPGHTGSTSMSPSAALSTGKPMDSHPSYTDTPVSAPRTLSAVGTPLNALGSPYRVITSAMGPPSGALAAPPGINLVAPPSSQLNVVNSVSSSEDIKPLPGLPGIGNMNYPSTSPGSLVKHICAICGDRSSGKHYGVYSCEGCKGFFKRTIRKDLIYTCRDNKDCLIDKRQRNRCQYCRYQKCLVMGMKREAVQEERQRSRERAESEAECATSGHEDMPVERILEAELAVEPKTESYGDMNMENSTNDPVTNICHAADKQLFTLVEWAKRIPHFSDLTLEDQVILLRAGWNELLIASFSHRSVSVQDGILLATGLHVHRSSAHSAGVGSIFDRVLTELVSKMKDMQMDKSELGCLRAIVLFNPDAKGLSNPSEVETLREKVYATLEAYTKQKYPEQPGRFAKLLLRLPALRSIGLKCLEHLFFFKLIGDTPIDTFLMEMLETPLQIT

Activity [1]: Not Active | Activity [2]: inactive | Activity [3]: Not Active | Activity [4]: inactive | Activity [5]: Active | fold change (FC) [6]: 9
SMILES: CC1=C2[C@H](/C=C(\C)C(=O)O)CC[C@@H](C)[C@H]2CC1 [VALERENIC ACID]
